From ChEMBL document CHEMBL3112405, “A-ring modified betulinic acid derivatives as potent cancer preventive agents” (Bioorg Med Chem Lett, 2014)

Key:
Mus musculus [1] = species: Mus musculus; test: Inhibition of DMBA-TPA-induced carcinogenesis in mouse skin assessed as reduction of number of papilloma at 85 nmol after 11 weeks relative to control; format: functional; design: scale not given: the % may be the effect or the level left
How it was run: (§1)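 Two-stage mouse skin model. Initiation used DMBA (390 nmol). Promotion used TPA (1.7 nmol) twice weekly, starting 1 week after initiation. Test compound (85 nmol) was given with TPA. Papilloma incidence (% of mice bearing papillomas) and average papillomas per mouse were monitored over 20 weeks against a TPA-alone control.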

Raji [2] = test: Chemopreventive activity in human Raji cells assessed as inhibition of TPA-induced EBV-early antigen activation by measuring EBV-EA positive cells at 1000 molar ratio/20 ng/ml of TPA after 48 hrs by immunofluorescence analysis relative to control; format: cell-based; design: scale not given: the % may be the effect or the level left; conditions: human gammaherpesvirus 4
How it was run: (§2)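 Raji cells (EBV genome-carrying, Burkitt's lymphoma-derived, virus non-producer), grown in RPMI-1640 with 10% FBS. Cells were incubated 48 h at 37 °C with n-butyric acid (4 mM), TPA ([…] = 20 ng, in DMSO) and test compound in DMSO at 10–1000 mol ratio/TPA. EBV-EA-positive cells were detected by indirect immunofluorescence using NPC patient serum, with at least 500 cells counted. Triplicates were run, expressed relative to the butyrate+TPA control (100%). Viability was checked by Trypan blue.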

Mus musculus [3] = species: Mus musculus; test: Inhibition of DMBA-TPA-induced carcinogenesis in mouse skin assessed as reduction of number of papilloma at 85 nmol after 8 weeks relative to control; format: functional; design: scale not given: the % may be the effect or the level left; how it was run: as §1
[4] = Chemopreventive activity in human Raji cells assessed as molar ratio of compound required to inhibit 50% of control of inhibition of TPA-induced EBV-early antigen activation after 48 hrs by immunofluorescence analysis; format: cell-based, human gammaherpesvirus 4
How it was run: (§3)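 Raji cells (EBV genome-carrying, virus non-producer; cultured in RPMI-1640 with 10% FBS) incubated 48 h at 37 °C with n-butyric acid (4 mM), TPA ([…] = 20 ng) and test compounds in DMSO. EBV-EA positive cells were detected by indirect immunofluorescence with NPC patient serum, counting ≥500 cells, triplicate. Results were expressed relative to the butyric acid+TPA control (100%). Viability was checked by Trypan blue.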

Raji [5] = test: Chemopreventive activity in human Raji cells assessed as inhibition of TPA-induced EBV-early antigen activation by measuring EBV-EA positive cells at 10 molar ratio/20 ng/ml of TPA after 48 hrs by immunofluorescence analysis; format: cell-based; design: scale not given: the % may be the effect or the level left; conditions: human gammaherpesvirus 4; how it was run: as §3
Raji [6] = test: Chemopreventive activity in human Raji cells assessed as inhibition of TPA-induced EBV-early antigen activation by measuring EBV-EA positive cells at 500 molar ratio/20 ng/ml of TPA after 48 hrs by immunofluorescence analysis; format: cell-based; design: scale not given: the % may be the effect or the level left; conditions: human gammaherpesvirus 4; how it was run: as §2
Raji [7] = test: Chemopreventive activity in human Raji cells assessed as inhibition of TPA-induced EBV-early antigen activation by measuring EBV-EA positive cells at 100 molar ratio/20 ng/ml of TPA after 48 hrs by immunofluorescence analysis; format: cell-based; design: scale not given: the % may be the effect or the level left; conditions: human gammaherpesvirus 4; how it was run: as §2

| SMILES | Activity (Mus musculus [1]) [%] | Activity (Raji [2]) [%] | Activity (Mus musculus [3]) [%] | IC50 [4] [molar ratio] | Activity (Raji [5]) [%] | Activity (Raji [6]) [%] | Activity (Raji [7]) [%] |
| --- | --- | --- | --- | --- | --- | --- | --- |
| C=C(C)[C@@H]1CC[C@]2(C)[C@H](CC[C@@H]3[C@H]4[C@H](C(C)C)CC[C@]4(C(=O)O)CC[C@]32C)[C@@]1(C)CCC(=O)O | 10 | 0 | 0 | 295 | 91.6 | 26.6 | 65.1 |
| CC(=O)NCCCCCCCNC(=O)[C@]12CC[C@@H](C(C)C)[C@@H]1[C@H]1CC[C@@H]3[C@@](C)(CCC(=O)O)[C@H](C(C)CO)CC[C@@]3(C)[C@]1(C)CC2 (stereo partly drawn) | – | 6.6 | – | 471 | 100 | 52.1 | 77.5 |
| CC(=O)NCCCCCCCNC(=O)[C@]12CC[C@@H](C(C)C)[C@@H]1[C@H]1CC[C@@H]3[C@@](C)(CCC(=O)O)[C@H](C(C)COC(=O)CC(C)(C)C(=O)O)CC[C@@]3(C)[C@]1(C)CC2 (stereo partly drawn) | – | 11.3 | – | 501 | 100 | 57.2 | 81.3 |
| COC(=O)CC[C@]1(C)[C@H]2CC[C@@H]3[C@H]4[C@H](C(C)C)CC[C@]4(C(=O)O)CC[C@@]3(C)[C@]2(C)CC[C@H]1C(C)CO (stereo partly drawn) | 10 | 0 | 0 | 323 | 96.3 | 31.6 | 68.1 |
| COc1cc(/C=C/C(=O)CC(=O)/C=C/c2ccc(O)c(OC)c2)ccc1O [CURCUMIN] | – | 0 | – | 341 | 100 | 22.8 | 81.7 |
| C=C(C)[C@@H]1CC[C@]2(C)[C@H](CC[C@@H]3[C@H]4[C@H](C(C)C)CC[C@]4(C(=O)O)CC[C@]32C)[C@@]1(C)CCC(=O)OC | – | 0 | – | 311 | 94.2 | 29.1 | 66.9 |
| COC(=O)CC[C@]1(C)[C@H]2CC[C@@H]3[C@H]4[C@H](C(C)C)CC[C@]4(C(=O)NCCCCCCCNC(C)=O)CC[C@@]3(C)[C@]2(C)CC[C@H]1C(C)COC(C)=O (stereo partly drawn) | – | 7.8 | – | 490 | 100 | 56 | 79.4 |
| C=C(C)[C@@H]1CC[C@]2(C)[C@H](CC[C@@H]3[C@H]4[C@H](C(C)C)CC[C@]4(C(=O)NCCCCCCCNC(C)=O)CC[C@]32C)[C@@]1(C)CCC(=O)O | – | 6.7 | – | 460 | 100 | 50.2 | 76.3 |
| C=C(C)[C@@H]1CC[C@]2(C(=O)O)CC[C@]3(C)[C@H](CC[C@@H]4[C@@]5(C)CC[C@H](OC(=O)CC(C)(C)C(=O)O)C(C)(C)[C@@H]5CC[C@]43C)[C@@H]12 [BEVIRIMAT] | – | 6.1 | – | 396 | – | 36.1 | 74.2 |
| COC(=O)CC[C@]1(C)[C@H]2CC[C@@H]3[C@H]4[C@H](C(C)C)CC[C@]4(C(=O)O)CC[C@@]3(C)[C@]2(C)CC[C@H]1C(C)COC(=O)CC(C)(C)C(=O)O (stereo partly drawn) | – | 3.7 | – | 386 | 100 | 36.4 | 71.3 |
| CC(=O)NCCCCCCCNC(=O)[C@]12CC[C@@H](C(C)C)[C@@H]1[C@H]1CC[C@@H]3[C@@]4(C)CCC(=O)OC(C)(C)[C@@H]4CC[C@@]3(C)[C@]1(C)CC2 | – | 15.3 | – | 523 | 100 | 61.4 | 83.2 |
| COC(=O)CC[C@]1(C)[C@H]2CC[C@@H]3[C@H]4[C@H](C(C)C)CC[C@]4(C(=O)O)CC[C@@]3(C)[C@]2(C)CC[C@H]1C(C)COC(C)=O (stereo partly drawn) | – | 0 | – | 335 | 98.2 | 33.8 | 68.8 |
| C=C(C)[C@@H]1CC[C@]2(C)[C@H](CC[C@@H]3[C@H]4[C@H](C(C)C)CC[C@]4(C(=O)NCCCCCCCNC(C)=O)CC[C@]32C)[C@@]1(C)CCC(=O)OC | – | 7.1 | – | 479 | 100 | 54.4 | 77.2 |
